High-throughput results from PubChem.
RGS4 act = RGS4 potentiation or activation; HEK293 M3R/inducible RGS4, carbachol calcium flux Fluo4; active compounds read low; B-score at 10 µM; 310,000 compounds, 0.92% hits; AID 463111;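 active = B-score of the integrated calcium signal more than 4 SD below the library mean, with starting fluorescence not abnormally high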;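 note: negative B-score means reduced calcium response which marks RGS4 activation or potentiation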
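Assay system: Inducible-RGS4 HEK293 cells carrying M3 receptor | Schedule: Compound preincubation 20 min at room temperature before agonist | Signal: Kinetic calcium fluorescence imaging with Fluo4-AM dye, 2 µM | Read-out basis: B score from integrated fluorescence ratio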
MrgX1 agonist = agonists of human MrgX1 receptor | Q96LB2 | MrgX1-HEK293 cells, Fluo-4 calcium fluorescence, agonist mode; active compounds read high | B-score at 10 µM | 310,000 compounds, 0.44% hits | AID 588627;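 active = calcium response B-score plate-corrected fluorescence ratio at least 3 library SD, with starting fluorescence B-score inside 5 SD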
Target sequence (Q96LB2 whole entry, looked up): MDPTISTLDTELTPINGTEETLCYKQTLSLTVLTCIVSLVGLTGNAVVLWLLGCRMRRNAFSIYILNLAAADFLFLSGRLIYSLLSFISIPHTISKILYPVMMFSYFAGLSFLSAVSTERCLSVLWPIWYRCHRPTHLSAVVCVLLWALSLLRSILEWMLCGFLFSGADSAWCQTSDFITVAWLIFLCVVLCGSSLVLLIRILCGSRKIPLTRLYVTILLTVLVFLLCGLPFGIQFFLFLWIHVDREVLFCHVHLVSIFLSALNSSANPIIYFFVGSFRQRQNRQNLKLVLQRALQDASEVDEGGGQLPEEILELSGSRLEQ
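Assay system: stable human MrgX1 HEK293 cell line. Quantity: 15,000 cells per well. Schedule: cells plated overnight, dye loaded 0.5 h 37 °C, 0.5 h room temperature. Detection: Fluo-4 NW calcium-flux fluorescence, kinetic read. Read-out basis: peak-minus-minimum fluorescence over baseline, converted to B scores. Control set: positive and negative control wells on each plate.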
MrgX1 PAM = allosterically activates human MrgX1 receptor signaling; MrgX1-HEK293, Fluo-4 calcium flux, FDSS; active compounds read high; B-score at 10 µM; Q96LB2; 310,000 compounds, 0.63% hits;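 active = plate-corrected calcium response at least 3 library SD above typical, normal starting fluorescence, not activating the receptor alone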;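 note: compound read alongside a low EC10 to EC30 dose of BAM8-22 agonist; peak minus trough fluorescence over baseline measured at the second addition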
MrgX1 antag = blocks BAM8-22 activation of human MrgX1 receptor. B-score at 10 µM. MRGX1-HEK293 calcium flux, Fluo-4, BAM8-22 antagonism; active compounds read low. 310,000 compounds, 1.3% hits. AID 588676. Q96LB2;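 active = calcium-response B-score plate-corrected more than 3 library SD below zero, starting fluorescence within 5 deviations, no agonist response on first addition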;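 note: peak minus trough fluorescence over baseline after final BAM8-22 challenge near maximal dose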
RGS4 block = human RGS4 inhibition; HEK293 M3R/RGS4 inducible, Fluo-4 calcium flux; active compounds read high; triggered by carbachol at its EC20; B-score at 10 µM; 310,000 compounds, 0.45% hits; AID 463165;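 active = B-score, a plate-corrected calcium signal, over three deviations above library mean, with baseline fluorescence within five deviations of library mean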;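 note: RGS4 expression induced by doxycycline in cells with stable M3 receptor; B-score is computed from the integrated fluorescence ratio over baseline after carbachol; higher B-score means a larger calcium signal and so more RGS4 inhibition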
Target sequence (P49798 whole entry, looked up): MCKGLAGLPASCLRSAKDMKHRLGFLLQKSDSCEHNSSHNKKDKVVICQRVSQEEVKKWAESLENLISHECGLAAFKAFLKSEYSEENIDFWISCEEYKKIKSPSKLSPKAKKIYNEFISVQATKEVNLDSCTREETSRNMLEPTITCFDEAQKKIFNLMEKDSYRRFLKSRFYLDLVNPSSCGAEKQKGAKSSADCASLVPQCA
MrgX1 ant reconf = reconfirmed antagonist of human MrgX1 receptor signaling. shares compounds with MrgX1 antag. MrgX1-HEK293, BAM8-22 calcium flux, Fluo-4; active compounds read low. remaining BAM8-22 calcium response % of control (active compounds read low), % at 10 µM. 2,300 compounds, 19% hits. AID 602420;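 active = remaining agonist calcium response no higher than 100% minus 3 SD of agonist-only control wells, with starting fluorescence near control levels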;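 note: agonist BAM8-22 given at a near maximal EC90 to ECmax level; peak minus minimum fluorescence divided by baseline after agonist addition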
HEK293 Ca flux = counter-screen for MrgX1 antagonists: effect in parental HEK293 cells; Fluo-4 calcium fluorescence, FDSS; shares compounds with MrgX1 antag; fluorescence ratio F(max-min)/F0 at 10 µM; 4,000 compounds, 2% hits;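 active = duplicate-averaged calcium fluorescence ratio at least three times the standard deviation of buffer wells, a nonspecific response in parental cells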
HEK293 Ca counter = activity in parental HEK293 cells without MrgX1. fluorescence ratio F(max-min)/F0 at 10 µM. shares compounds with MrgX1 antag. 4,000 compounds, 0.4% hits. parental HEK293 calcium flux, Fluo-4 fluorescence ratio; active compounds read high;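 active = calcium fluorescence ratio, averaged over duplicates, at least 3 SD of the buffer-well ratio, meaning a nonspecific response in receptor-free cells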;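 note: untransfected parental HEK293 lacking MrgX1 used as counterscreen for MrgX1 allosteric activators; fluorescence change taken during the second addition on a kinetic imager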
HEK293 Ca cntr2 = counter-screen for MrgX1 activators: effect in parental HEK293 cells. shares compounds with MrgX1 antag. 4,000 compounds, 8.7% hits. AID 624115. Fluo-4 calcium fluorescence (FDSS); active compounds read high. fluorescence ratio F(max-min)/F0 at 10 µM;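 active = calcium fluorescence ratio at least three times the spread of buffer wells, meaning a non-specific response in parental cells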
* hit, by the source's call; i = inactive; . = not tested or not shown. This is a sample that favours compounds with a hit; in the whole collection about 3.5% have one here.

SMILES	RGS4 act	MrgX1 agonist	MrgX1 PAM	MrgX1 antag	RGS4 block	MrgX1 ant reconf	HEK293 Ca flux	HEK293 Ca counter	HEK293 Ca cntr2
O=C(Nc1ccccc1F)C(=O)c1cn(CC(=O)N2CCCCC2)c2ccccc12	i	i	i	-5*	i	i	i	i	i
N#Cc1ccc(N2C(=O)[C@@H]3C(C(=O)c4ccc5ccccc5n4)=NN[C@@H]3C2=O)cc1	i	i	i	i	i	.	.	.	.
Cc1cc(C)n2nc(SCC(=O)N(C)C3CCCCC3)nc2n1	i	i	i	i	i	.	.	.	.
CN(C(=O)c1cccs1)c1ccccc1C(=O)O	i	i	i	-5.7*	i	i	i	i	i
O=C(CN1C(=O)NC2(CCCC2)C1=O)N1CCN(S(=O)(=O)c2ccc(Cl)c(C(F)(F)F)c2)CC1	i	i	i	i	i	.	.	.	.
CCC(C)NC(=O)C1c2ccccc2C(=O)N(c2ccc(OC)cc2)C1c1ccc(OC)cc1 (stereo not drawn)	i	i	i	-6.5*	i	i	i	i	i
COc1ccc(Cc2nc3ccc(C(=O)NCC(C)(C)OC)cc3o2)cc1	i	i	i	-6.3*	i	i	i	i	i
CC(C)[C@H]1COCCS(=O)(=O)N1Cc1ccccc1F	i	i	i	-5.3*	i	i	i	i	i
O=C(Oc1ccc(Cl)c2cccnc12)N1CCCCC1	i	i	i	-5.5*	i	i	i	i	i
CCOC(=O)N1CCN(C(=O)C2CCN(Cc3nc(-c4ccccc4C)oc3C)CC2)CC1	i	i	i	-4.8*	i	i	i	i	i
CCOCCCn1c(=S)[nH]c2cc(C(=O)NCCN(CC)CC)ccc2c1=O	i	i	i	i	i	.	.	.	.
Cc1cc2nc(CO)[nH]c2cc1C	i	i	i	i	i	.	.	.	.
Nc1nnnn1/N=C/C(Br)=C/c1ccccc1	i	i	i	-5.1*	i	i	i	i	i
Cc1onc(-c2ccccc2)c1C(=O)NNC(=O)c1ccccc1O	i	i	i	i	i	.	.	.	.
CC(C)CN1CCN(Cc2nc3ccccc3s2)CC1CCO (stereo not drawn)	i	i	i	i	i	.	.	.	.
Cc1ccc(Cl)cc1N1CCN(C(=O)c2cc3c(=O)[nH]c4ccccc4c3n2C)CC1	i	i	i	-14*	i	36%*	i	i	i
COC(=O)C(NC(=O)c1ccccc1)c1ccccc1 (stereo not drawn)	i	i	i	-9.4*	i	i	i	i	i
COc1ccccc1CNC(=O)C1CCC1	i	i	i	-7.9*	i	82%*	i	i	i
CCCNC(=S)N1CCN(c2nc(C)nc3sc4c(c23)CCCC4)CC1	i	i	i	i	i	.	.	.	.
C=CCn1c(SCc2nc3cc(C(=O)OC)ccc3c(=O)[nH]2)nc2sc(CC)cc2c1=O	i	i	i	-4.8*	i	i	i	i	i
CCC(Sc1ncccc1C(=O)O)C(=O)N1CCCC1 (stereo not drawn)	i	i	i	i	i	.	.	.	.
Cc1ccc(CCNC(=O)CCS(=O)(=O)c2ccc(Br)cc2)cc1	i	i	i	-8.1*	i	i	i	i	i
COc1ccccc1CNC(=O)C(=O)NCC1CCCN1S(=O)(=O)c1cccs1 (stereo not drawn)	i	i	i	-4.8*	i	83%*	i	i	i
COCC(=O)N(Cc1cc2ccc(C)cc2[nH]c1=O)c1ccc(C)cc1C	i	i	i	i	i	.	.	.	.
OCCNc1nc(Nc2ccc(Br)cc2)nc2ccccc12	i	i	i	-6.9*	i	73%*	i	i	i
SMILES	RGS4 act	MrgX1 agonist	MrgX1 PAM	MrgX1 antag	RGS4 block	MrgX1 ant reconf	HEK293 Ca flux	HEK293 Ca counter	HEK293 Ca cntr2
CCCC1(C)Nc2ccccc2-c2nc3ccccc3n21 (stereo not drawn)	i	i	i	i	i	.	.	.	.
COCCn1c(C)cc(C2=NNC(=Nc3ccccc3)SC2)c1C	i	i	i	i	i	.	.	.	.
CCN(Cc1ccccc1)C(=O)Cn1cnc2c1c(=O)n(C)c(=O)n2C	i	i	i	i	i	.	.	.	.
CCOC(=O)C1CCCN(C(=O)c2ccc(S(=O)(=O)N3CCCC3)cc2)C1 (stereo not drawn)	i	i	i	i	i	.	.	.	.
CC1=C(C(N)=O)C(c2cccc(O)c2)n2nc(CCCO)nc2N1 (stereo not drawn)	i	i	i	-4.7*	i	i	i	i	i
CC1CCC(NC(=O)C(NS(=O)(=O)c2cccc3nsnc23)C(C)C)CC1 (stereo not drawn)	i	i	i	i	i	.	.	.	.
CCOc1c(OC)cccc1C1CC(=O)Nc2cc3c(cc21)OCCO3 (stereo not drawn)	i	i	i	-4.9*	i	i	i	i	i
COC(=O)c1ccc(Nc2nc(-c3ccncc3)nc3ccccc23)cc1	i	i	i	i	i	.	.	.	.
COc1ccc2oc(C(=O)OCC(=O)Nc3ccc(N4CCOCC4)cc3)c(C)c2c1	i	i	i	-8.5*	i	i	i	i	i
COCCN(C(=O)COC(=O)/C=C/c1cccs1)c1c(N)n(Cc2ccccc2)c(=O)[nH]c1=O	i	i	i	-12*	i	69%*	i	i	i
CCc1ccc(N2CC(C(=O)Nc3nccs3)CC2=O)cc1 (stereo not drawn)	i	i	i	-5*	i	i	i	i	i
Cc1ccc(CCNCc2c(C(=O)O)c(C)n(-c3ccccc3)c2C)cc1	i	.	.	.	i	.	.	.	.
O=C(NC(NC(=S)Nc1ccc(Cl)cc1)C(Cl)(Cl)Cl)c1ccco1 (stereo not drawn)	i	i	i	i	i	.	.	.	.
CCOC(=O)C1=C(O)CSC1=Nc1ccc(C)cc1	i	i	i	-5.7*	i	i	i	i	i
CCOC(=O)C(Sc1cc(-c2ccccc2)nc2ncnn12)C(C)=O (stereo not drawn)	i	i	i	i	i	.	.	.	.
